Laboratory results taken from ChEMBL document CHEMBL3227978, “Azetidine derivatives of tricyclic antidepressant agents” (J Med Chem, 1979).

Experiments:
Mus musculus [1] = test: Antidepressant activity in po dosed ICEM:CET (SPF Caw) mouse assessed as antagonism of reserpine-induced hypothermia administered via gavage 30 mins before reserpine challenge measured 4 hrs after reserpine treatment; type: functional; conditions: Mus musculus, ICEM:CET(SPF Caw), po; read-out: ED50
In short: (§1)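 Groups of ten male mice (18-22 g), fasted 9 h with water until 2 h pre-test. Oral gavage in 0.5% Methocel at doses below the 25 mg/kg screen, 30 min before reserpine 2.5 mg/kg ip. Blepharospasm scored blind at 1 h, rectal temperature at 4 h. ED50 estimated by eye-fit linear plots on semilogarithmic paper.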

Mus musculus [2] = test: Antidepressant activity in po dosed ICEM:CET (SPF Caw) mouse assessed as antagonism of reserpine-induced blepharospasm administered via gavage 30 mins before reserpine challenge measured 1 hr after reserpine treatment; type: functional; conditions: Mus musculus, ICEM:CET(SPF Caw), po; read-out: ED50; in short: as §1
Mus musculus [3] = test: Anticonvulsant activity in po dosed ICEM:CET (SPF Caw) mouse assessed as antagonism of pentylenetetrazole-induced flexor-extensor tonic convulsions administered via gavage 30 mins before pentylenetetrazole challenge; type: functional; conditions: Mus musculus, ICEM:CET(SPF Caw), po; read-out: ED50
In short: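 Male mice, 18-22 g, dosed orally by gavage in 0.5% Methocel (0.1 mL/10 g), starting at a 50 mg/kg screening dose, then graded doses. Pentylenetetrazole 130 mg/kg ip given 30 min later. Ten mice per dose and for controls. Dose preventing flexor-extensor tonic convulsions in 50% of animals read from dose-response curves (ED50).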

[4] = Orientative acute toxicity in po dosed ICEM:CET (SPF Caw) mouse administered via gavage measured for 60 mins after drug dosing by Irwin's test; type: organism-based; conditions: ICEM:CET (SPF Caw), in vivo
In short: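 Male ICEM:CET (SPF Caw) mice, 18-22 g. Oral gavage, suspended or dissolved in 0.5% Methocel at 0.1 mL/10 g body weight. Doses of at least 25, 50, 100, 200, 400 and 800 mg/kg, four animals per dose. Animals were observed closely for 60 min after dosing during Irwin's symptomatologic test, and an approximate LD50 was estimated.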

**Q.** Which results are given for `CCNC1CN(C2c3ccccc3CCc3ccccc32)C1`?
**A.** ED50 (Mus musculus [1]): 12.5 mg/kg; ED50 (Mus musculus [2]): 10 mg/kg; ED50 (Mus musculus [3]): 16.7 mg/kg; LD50 at 1 h [4]: 200 mg/kg

**Q.** Which ED50 (Mus musculus [1]) does the source give for `CNCCN(C)C1c2ccccc2CCc2ccccc21` here?
**A.** > 25 mg/kg

**Q.** What about the ED50 (Mus musculus [2]) of the same compound?
**A.** > 25 mg/kg

**Q.** What about the ED50 (Mus musculus [3]) of the same compound?
**A.** 18 mg/kg

**Q.** What about the LD50 at 1 h [4] of the same compound?
**A.** 200 mg/kg

**Q.** For `CNC1CN(C2c3ccccc3CCc3ccccc32)C1C` (configuration not stated), which ED50 (Mus musculus [1]) is on record?
**A.** 10.5 mg/kg

**Q.** What about the ED50 (Mus musculus [2]) of the same compound?
**A.** 9 mg/kg

**Q.** What about the ED50 (Mus musculus [3]) of the same compound?
**A.** 25 mg/kg

**Q.** And the LD50 at 1 h [4]?
**A.** 400 mg/kg

**Q.** Which ED50 (Mus musculus [1]) does the source give for `c1ccc(CNC2CN(C3c4ccccc4CCc4ccccc43)C2)cc1` here?
**A.** > 25 mg/kg

**Q.** And the ED50 (Mus musculus [2])?
**A.** 12 mg/kg

**Q.** And the ED50 (Mus musculus [3])?
**A.** > 50 mg/kg

**Q.** What about the LD50 at 1 h [4] of the same compound?
**A.** 800 mg/kg

**Q.** With `CNC1CN(C2c3ccccc3COc3ccccc32)C1` (configuration not stated) as the compound, how does the ED50 (Mus musculus [1]) read?
**A.** 15 mg/kg

**Q.** What about the ED50 (Mus musculus [2]) of the same compound?
**A.** 2.6 mg/kg

**Q.** And the ED50 (Mus musculus [3])?
**A.** 21.5 mg/kg

**Q.** And the LD50 at 1 h [4]?
**A.** 200 mg/kg

**Q.** With `CNC1CN(C2c3ccccc3CSc3ccc(Cl)cc32)C1` (configuration not stated) as the compound, how does the ED50 (Mus musculus [1]) read?
**A.** > 25 mg/kg

**Q.** And the ED50 (Mus musculus [2])?
**A.** > 25 mg/kg

**Q.** And the ED50 (Mus musculus [3])?
**A.** > 50 mg/kg

**Q.** And the LD50 at 1 h [4]?
**A.** 400 mg/kg

**Q.** Which ED50 (Mus musculus [1]) does the source give for `CNC1CN(C2c3ccccc3C=Cc3ccccc32)C1` here?
**A.** > 25 mg/kg

**Q.** And the ED50 (Mus musculus [2])?
**A.** > 25 mg/kg

**Q.** What about the ED50 (Mus musculus [3]) of the same compound?
**A.** > 50 mg/kg

**Q.** What about the LD50 at 1 h [4] of the same compound?
**A.** 200 mg/kg

**Q.** For `CNC1CN(C2c3ccccc3COc3ccc(Cl)cc32)C1` (configuration not stated), which ED50 (Mus musculus [1]) is on record?
**A.** > 25 mg/kg

**Q.** What about the ED50 (Mus musculus [2]) of the same compound?
**A.** > 25 mg/kg

**Q.** And the ED50 (Mus musculus [3])?
**A.** 15.4 mg/kg

**Q.** What about the LD50 at 1 h [4] of the same compound?
**A.** 100 mg/kg

**Q.** Which ED50 (Mus musculus [1]) does the source give for `CC(C)(C)NC1CN(C2c3ccccc3CCc3ccccc32)C1` here?
**A.** > 25 mg/kg

**Q.** And the ED50 (Mus musculus [2])?
**A.** > 25 mg/kg

**Q.** And the ED50 (Mus musculus [3])?
**A.** 28.7 mg/kg

**Q.** What about the LD50 at 1 h [4] of the same compound?
**A.** 400 mg/kg

**Q.** Which results are given for `c1ccc2c(c1)CCc1ccccc1C2N1CC(N2CCOCC2)C1`?
**A.** ED50 (Mus musculus [1]): > 25 mg/kg; ED50 (Mus musculus [2]): 17 mg/kg; ED50 (Mus musculus [3]): 46.9 mg/kg; LD50 at 1 h [4]: > 800 mg/kg

**Q.** Which results are given for `CN(C)CCCN1c2ccccc2CCc2ccccc21.Cl` [IMIPRAMINE HYDROCHLORIDE]?
**A.** ED50 (Mus musculus [1]): 12.3 mg/kg; ED50 (Mus musculus [2]): 1.6 mg/kg; ED50 (Mus musculus [3]): 19.4 mg/kg; LD50 at 1 h [4]: 200 mg/kg

**Q.** For `CN(C)C1CN(C2c3ccccc3CSc3ccccc32)C1` (configuration not stated), which ED50 (Mus musculus [1]) is on record?
**A.** > 25 mg/kg

**Q.** And the ED50 (Mus musculus [2])?
**A.** > 25 mg/kg

**Q.** And the ED50 (Mus musculus [3])?
**A.** 19 mg/kg

**Q.** What about the LD50 at 1 h [4] of the same compound?
**A.** 400 mg/kg

**Q.** Which ED50 (Mus musculus [1]) does the source give for `NCC1CN(C2c3ccccc3CCc3ccccc32)C1` here?
**A.** > 25 mg/kg

**Q.** And the ED50 (Mus musculus [2])?
**A.** > 25 mg/kg

**Q.** What about the ED50 (Mus musculus [3]) of the same compound?
**A.** > 50 mg/kg

**Q.** And the LD50 at 1 h [4]?
**A.** 400 mg/kg

**Q.** For `CC(Cc1ccccc1)NC1CN(C2c3ccccc3CCc3ccccc32)C1` (configuration not stated), which ED50 (Mus musculus [1]) is on record?
**A.** > 25 mg/kg

**Q.** And the ED50 (Mus musculus [2])?
**A.** > 25 mg/kg

**Q.** What about the ED50 (Mus musculus [3]) of the same compound?
**A.** > 50 mg/kg

**Q.** What about the LD50 at 1 h [4] of the same compound?
**A.** > 800 mg/kg

**Q.** Which ED50 (Mus musculus [1]) does the source give for `CC(C)NC1CN(C2c3ccccc3COc3ccccc32)C1` (configuration not stated) here?
**A.** 24.5 mg/kg

**Q.** And the ED50 (Mus musculus [2])?
**A.** 3.9 mg/kg

**Q.** And the ED50 (Mus musculus [3])?
**A.** 27 mg/kg

**Q.** What about the LD50 at 1 h [4] of the same compound?
**A.** 200 mg/kg

**Q.** For `CN(C)C1CN(C2c3ccccc3C3(CC3)c3ccccc32)C1`, which ED50 (Mus musculus [1]) is on record?
**A.** 16.5 mg/kg

**Q.** And the ED50 (Mus musculus [2])?
**A.** 7.2 mg/kg

**Q.** And the ED50 (Mus musculus [3])?
**A.** 24.3 mg/kg

**Q.** What about the LD50 at 1 h [4] of the same compound?
**A.** 200 mg/kg

**Q.** For `c1ccc2c(c1)CCc1ccccc1C2N1CC(n2ccnc2)C1`, which ED50 (Mus musculus [1]) is on record?
**A.** > 25 mg/kg

**Q.** What about the ED50 (Mus musculus [2]) of the same compound?
**A.** > 25 mg/kg

**Q.** What about the ED50 (Mus musculus [3]) of the same compound?
**A.** 17.7 mg/kg

**Q.** And the LD50 at 1 h [4]?
**A.** 200 mg/kg

**Q.** What does the source list for `CNC1(c2ccccc2)CN(C2c3ccccc3CCc3ccccc32)C1`?
**A.** ED50 (Mus musculus [1]): > 25 mg/kg; ED50 (Mus musculus [2]): > 25 mg/kg; ED50 (Mus musculus [3]): > 50 mg/kg; LD50 at 1 h [4]: > 400 mg/kg

**Q.** What does the source list for `CCNC1CN(C2c3ccccc3COc3ccccc32)C1` (configuration not stated)?
**A.** ED50 (Mus musculus [1]): 22.2 mg/kg; ED50 (Mus musculus [2]): 4.8 mg/kg; ED50 (Mus musculus [3]): 25.3 mg/kg; LD50 at 1 h [4]: 200 mg/kg

**Q.** With `CNC1CN(C2CCCCc3ccccc32)C1` (configuration not stated) as the compound, how does the ED50 (Mus musculus [1]) read?
**A.** > 25 mg/kg

**Q.** What about the ED50 (Mus musculus [2]) of the same compound?
**A.** > 25 mg/kg

**Q.** What about the ED50 (Mus musculus [3]) of the same compound?
**A.** 48 mg/kg

**Q.** What about the LD50 at 1 h [4] of the same compound?
**A.** 400 mg/kg

**Q.** What does the source list for `CC(C)NC1CN(C2c3ccccc3CCc3ccccc32)C1`?
**A.** ED50 (Mus musculus [1]): 8.5 mg/kg; ED50 (Mus musculus [2]): 6.5 mg/kg; ED50 (Mus musculus [3]): 23.3 mg/kg; LD50 at 1 h [4]: 200 mg/kg

**Q.** With `CN(CC(=O)c1ccccc1)C1CN(C2c3ccccc3CCc3ccccc32)C1` as the compound, how does the ED50 (Mus musculus [1]) read?
**A.** > 25 mg/kg

**Q.** And the ED50 (Mus musculus [2])?
**A.** 15 mg/kg

**Q.** What about the ED50 (Mus musculus [3]) of the same compound?
**A.** 46.8 mg/kg

**Q.** What about the LD50 at 1 h [4] of the same compound?
**A.** > 800 mg/kg

**Q.** What does the source list for `CN(C)C1CN(C2c3ccccc3COc3ccc(Cl)cc32)C1` (configuration not stated)?
**A.** ED50 (Mus musculus [1]): > 25 mg/kg; ED50 (Mus musculus [2]): > 25 mg/kg; ED50 (Mus musculus [3]): > 50 mg/kg; LD50 at 1 h [4]: 100 mg/kg
